Measurements reported in ChEMBL document CHEMBL1124951, “N-phenyl-2-pyridinecarbothioamides as gastric mucosal protectants” (J Med Chem, 1990).
Activity calls are given as the source filed them. The rule behind the calls is not given here.

Tests used:
Rattus norvegicus [1] = species on record: Rattus norvegicus; experiment: Effective dose against ethanol-induced gastric lesions in male albino rat when given perorally was determined; 1.2-5.9; format: functional; details: Stomach, po
How it was run: (§1)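 Charles River male albino rats (190-219 g), food withheld 18-24 h with water available. Drug or vehicle given orally 1 h before ethanol (1 mL per rat po). Rats killed by CO2 asphyxiation 1 h after ethanol. Lesions scored single blind by size (mm2) and number per size category. Percent inhibition taken against the vehicle group mean; ED50 with 95% confidence limits obtained by regression of dose-response data.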

Rattus norvegicus [2] = experiment: Percent inhibition against ethanol-induced gastric lesions in male albino rat was determined at a dose of 50 mg/Kg (po); format: functional; details: Stomach; how it was run: as §1
Rattus norvegicus [3] = species on record: Rattus norvegicus; experiment: Compound was evaluated for activity against ethanol-induced gastric lesions; format: functional; details: Stomach; how it was run: as §1
Rattus norvegicus [4] = species on record: Rattus norvegicus; experiment: Compound was evaluated for activity in acute lethality model; NL=Not lethal; format: ADME, organism-based; details: in vivo
Rattus norvegicus [5] = experiment: Compound was evaluated for antisecretory action in the pylorus-ligated rat model (PLR) at 100 mg/kg;NS=No significant activity at 100 mg/kg; format: functional, organism-based
How it was run: (§2)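 Drug or vehicle given orally. After 1 h, rats anesthetized with methohexital (30 mg/kg ip) and the pylorus ligated through a midline incision. Killed by CO2 4 h after surgery. Gastric volume measured and acid titrated to pH 7.0 with 0.1 N NaOH. Total acid output (microequivalents per 4 h) = volume × acid concentration.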

Rattus norvegicus [6] = experiment: Percent inhibition against ethanol-induced gastric lesions in male albino rat was determined at a dose of 25 mg/Kg; format: functional; details: Stomach; how it was run: as §1
Rattus norvegicus [7] = experiment: Percent inhibition against ethanol-induced gastric lesions in male albino rat was determined at a dose of 10 mg/Kg; format: functional; details: Stomach; how it was run: as §1
Rattus norvegicus [8] = species on record: Rattus norvegicus; experiment: Effective dose against ethanol-induced gastric lesions in male albino rat when given perorally was determined; 0.5-1.5; format: functional; details: Stomach, po; how it was run: as §1
Rattus norvegicus [9] = experiment: Compound was evaluated for antisecretory action in the pylorus-ligated rat model (PLR) at 100 mg/kg (po); No significant activity at 100 mg/kg; format: functional, organism-based; how it was run: as §2
[10] = Compound was evaluated for lethal activity through acute lethality model when given perorally; format: ADME, organism-based; details: rat, in vivo, po
Rattus norvegicus [11] = species on record: Rattus norvegicus; experiment: Effective dose against ethanol-induced gastric lesions in male albino rat when given perorally was determined; 0.2-4.7; format: functional; details: Stomach, po; how it was run: as §1
Rattus norvegicus [12] = experiment: Compound was evaluated for activity in stress-induced ulcer rat (po); format: functional
How it was run: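 Rats dosed po with drug or vehicle 30 min before immobilization in restrainers at 4-5 °C for 3 h, then euthanized. Gastric ulcers graded by size and number, with percent inhibition taken against the control mean.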

Rattus norvegicus [13] = species on record: Rattus norvegicus; experiment: Effective dose against ethanol-induced gastric lesions in male albino rat when given perorally was determined; 3.0-10; format: functional; details: Stomach, po; how it was run: as §1
Rattus norvegicus [14] = experiment: Percent inhibition against ethanol-induced gastric lesions in male albino rat was determined at a dose of 5 mg/Kg; format: functional; details: Stomach; how it was run: as §1
Rattus norvegicus [15] = species on record: Rattus norvegicus; experiment: Compound was evaluated for antisecretory action in the pylorus-ligated rat model (PLR); format: functional; how it was run: as §2
Rattus norvegicus [16] = species on record: Rattus norvegicus; experiment: Compound was evaluated for activity in acute lethality model; format: ADME, organism-based; details: in vivo
Rattus norvegicus [17] = experiment: Compound was evaluated for activity against ethanol-induced gastric lesions mg/kg;NS=No significant activity at 25 mg/kg; format: functional, organism-based; design: dose 25 mg/kg; details: Stomach; how it was run: as §1
Rattus norvegicus [18] = species on record: Rattus norvegicus; experiment: Compound was evaluated for activity in stress-induced ulcers; format: functional
How it was run: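 Rats dosed po with drug or vehicle 30 min before immobilization in restrainers at 4-5 °C for 3 h, then euthanized. Gastric ulcers graded by size and number, with percent inhibition taken against the control mean. ED50 with 95% confidence limits obtained by regression of dose-response data.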

Rattus norvegicus [19] = species on record: Rattus norvegicus; experiment: Effective dose against ethanol-induced gastric lesions in male albino rat when given perorally was determined; 2.4-11; format: functional; details: Stomach, po; how it was run: as §1
Rattus norvegicus [20] = experiment: Percent inhibition against ethanol-induced gastric lesions in male albino rat was determined at a dose of 5 mg/Kg (po); format: functional; details: Stomach; how it was run: as §1
Rattus norvegicus [21] = experiment: Percent inhibition against ethanol-induced gastric lesions in male albino rat was determined at a dose of 100 mg/Kg (po); format: functional; details: Stomach; how it was run: as §1

SMILES: S=C(Nc1ccccn1)c1ccccn1
- ED50 (Rattus norvegicus [1]): 2.6 mg/kg

SMILES: S=C(NCc1ccc2c(c1)OCO2)c1ccccn1
- inhibition in vivo at 50 mg/kg (Rattus norvegicus [2]): 11%

SMILES: O=S(=O)(OC[C@H]1O[C@@H](O[C@]2(COS(=O)(=O)[O][Al]([OH])[OH])O[C@H](OS(=O)(=O)[O][Al]([OH])[OH])[C@@H](OS(=O)(=O)[O][Al]([OH])[OH])[C@@H]2OS(=O)(=O)[O][Al]([OH])[OH])[C@H](OS(=O)(=O)[O][Al]([OH])[OH])[C@@H](OS(=O)(=O)[O][Al]([OH])[OH])[C@@H]1OS(=O)(=O)[O][Al]([OH])[OH])[O][Al]([OH])[OH].[OH][Al]([OH])[OH].[OH][Al]([OH])[OH].[OH][Al]([OH])[OH].[OH][Al]([OH])[OH].[OH][Al]([OH])[OH].[OH][Al]([OH])[OH].[OH][Al]([OH])[OH].[OH][Al]([OH])[OH]
- ED50 (Rattus norvegicus [3]): 60 mg/kg
- LD50 (Rattus norvegicus [4]): Not lethal
- ED50 (Rattus norvegicus [5]): inactive

SMILES: O=C(Nc1cc(F)cc(F)c1)c1ccccn1
- inhibition in vivo at 25 mg/kg (Rattus norvegicus [6]): 11%

SMILES: N#Cc1cc(NC(=S)c2ccccn2)ccc1F
- inhibition in vivo at 10 mg/kg (Rattus norvegicus [7]): 29%

SMILES: Fc1ccc(NC(=S)c2ccccn2)cc1Cn1ccnc1
- ED50 (Rattus norvegicus [8]): 0.9 mg/kg

SMILES: COc1ccc(NC(=S)c2ccccn2)cc1Cl
- inhibition in vivo at 25 mg/kg (Rattus norvegicus [6]): 44%

SMILES: CN(C(=S)c1ccccn1)c1cccc(F)c1
- inhibition in vivo at 10 mg/kg (Rattus norvegicus [7]): 31%

SMILES: O=C(O)c1cc(NC(=S)c2ccccn2)ccc1F
- inhibition in vivo at 10 mg/kg (Rattus norvegicus [7]): 42%

SMILES: S=C(Nc1ccccc1)c1ccccn1
- ED50 (Rattus norvegicus [9]): inactive
- LD50 [10]: > 1000 mg/kg
- ED50 (Rattus norvegicus [11]): 1.1 mg/kg
- ED50 (Rattus norvegicus [12]): 10 mg/kg

SMILES: Cc1ccc(NC(=S)c2ccccn2)cc1F
- ED50 (Rattus norvegicus [13]): 5.4 mg/kg

SMILES: Fc1cc(F)cc(NC(=S)c2ccncc2)c1
- inhibition in vivo at 25 mg/kg (Rattus norvegicus [6]): 85%

SMILES: CCOC(=O)c1cc(NC(=S)c2ccccn2)ccc1F
- inhibition in vivo at 10 mg/kg (Rattus norvegicus [7]): 10%

SMILES: C[S+]([O-])c1ccc(NC(=S)c2ccccn2)cc1 (centres undefined)
- inhibition in vivo at 5 mg/kg (Rattus norvegicus [14]): 54%

SMILES: CNC(=C[N+](=O)[O-])NCCSCc1ccc(CN(C)C)o1 [RANITIDINE]
- ED50 (Rattus norvegicus [15]): 2.4 mg/kg
- LD50 (Rattus norvegicus [16]): Not Active
- ED50 (Rattus norvegicus [17]): inactive
- ED50 (Rattus norvegicus [18]): 3.6 mg/kg

SMILES: Fc1cc(F)cc(NC(=S)c2cccnc2)c1
- inhibition in vivo at 25 mg/kg (Rattus norvegicus [6]): 55%

SMILES: Cc1ccc(NC(=S)c2ccccn2)cc1Cl
- inhibition in vivo at 25 mg/kg (Rattus norvegicus [6]): 22%

SMILES: S=C(Nc1ccccn1)c1cnccn1
- ED50 (Rattus norvegicus [19]): 5.2 mg/kg

SMILES: S=C(Nc1cccc(CN2CCSCC2)c1)c1ccccn1
- inhibition in vivo at 10 mg/kg (Rattus norvegicus [7]): 32%

SMILES: S=C(c1ccccn1)N1CCOCC1
- inhibition in vivo at 50 mg/kg (Rattus norvegicus [2]): 44%

SMILES: CSc1ccc(NC(=S)c2ccccn2)cc1
- inhibition in vivo at 5 mg/kg (Rattus norvegicus [20]): 31%

SMILES: S=C(Nc1cccc(CN2CCOCC2)c1)c1ccccn1
- inhibition in vivo at 10 mg/kg (Rattus norvegicus [7]): 64%

SMILES: COc1ccc(NC(=S)c2ccccn2)cc1OC
- inhibition in vivo at 5 mg/kg (Rattus norvegicus [20]): 0%

SMILES: Fc1ccc(NC(=S)c2ccccn2)cc1Cl
- inhibition in vivo at 25 mg/kg (Rattus norvegicus [6]): 56%

SMILES: FC(F)(F)COc1cccc(NC(=S)c2ccccn2)c1
- inhibition in vivo at 10 mg/kg (Rattus norvegicus [7]): 7%

SMILES: CN(C(=S)c1ccccn1)c1cc(F)cc(F)c1
- inhibition in vivo at 25 mg/kg (Rattus norvegicus [6]): 40%

SMILES: CN1CCN(Cc2cccc(NC(=S)c3ccccn3)c2)CC1
- inhibition in vivo at 10 mg/kg (Rattus norvegicus [7]): 10%

SMILES: O=C(Nc1cccc(F)c1)c1ccccn1
- inhibition in vivo at 10 mg/kg (Rattus norvegicus [7]): 24%

SMILES: N#CN/C(=N\c1ccccc1)c1ccccn1
- inhibition in vivo at 5 mg/kg (Rattus norvegicus [14]): 37%

SMILES: S=C(c1ccccn1)N1CCCc2ccccc21
- inhibition in vivo at 10 mg/kg (Rattus norvegicus [7]): 17%

SMILES: CCN(C(=S)c1ccccn1)c1cc(F)cc(F)c1
- inhibition in vivo at 10 mg/kg (Rattus norvegicus [7]): 13%

SMILES: S=C(c1ccccn1)N1CCN(c2ccccc2)CC1
- inhibition in vivo at 50 mg/kg (Rattus norvegicus [2]): -6%

SMILES: Fc1ccccc1/N=C(\S)c1ccccn1
- inhibition in vivo at 100 mg/kg (Rattus norvegicus [21]): 69%

SMILES: S=C(Nc1cc(Cl)cc(Cl)c1)c1ccccn1
- inhibition in vivo at 25 mg/kg (Rattus norvegicus [6]): 89%

SMILES: FC(F)(F)Oc1ccc(NC(=S)c2ccccn2)cc1
- inhibition in vivo at 5 mg/kg (Rattus norvegicus [14]): 35%

SMILES: S=C(Nc1ccc(OCc2ccccc2)cc1)c1ccccn1
- inhibition in vivo at 5 mg/kg (Rattus norvegicus [20]): 47%
